Source: ChEMBL document CHEMBL4177556, “Novel 5-HT7R antagonists, arylsulfonamide derivatives of (aryloxy)propyl piperidines: Add-on effect to the antidepressant activity of SSRI and DRI, and pro-cognitive profile” (Bioorg Med Chem, 2017)
Blank lines part the entries; values can stand above or below the molecule they belong to. The source made the active and inactive calls.

Tests used:
[1] = molecular target: T1, 5-hydroxytryptamine receptor 7 (Homo sapiens, UniProt P34969); test: Displacement of [3H]-5-CT from human 5-HT7b receptor expressed in HEK293 cells after 1 hr by microbeta counting analysis; type: cell-based
T1 sequence (P34969 whole entry): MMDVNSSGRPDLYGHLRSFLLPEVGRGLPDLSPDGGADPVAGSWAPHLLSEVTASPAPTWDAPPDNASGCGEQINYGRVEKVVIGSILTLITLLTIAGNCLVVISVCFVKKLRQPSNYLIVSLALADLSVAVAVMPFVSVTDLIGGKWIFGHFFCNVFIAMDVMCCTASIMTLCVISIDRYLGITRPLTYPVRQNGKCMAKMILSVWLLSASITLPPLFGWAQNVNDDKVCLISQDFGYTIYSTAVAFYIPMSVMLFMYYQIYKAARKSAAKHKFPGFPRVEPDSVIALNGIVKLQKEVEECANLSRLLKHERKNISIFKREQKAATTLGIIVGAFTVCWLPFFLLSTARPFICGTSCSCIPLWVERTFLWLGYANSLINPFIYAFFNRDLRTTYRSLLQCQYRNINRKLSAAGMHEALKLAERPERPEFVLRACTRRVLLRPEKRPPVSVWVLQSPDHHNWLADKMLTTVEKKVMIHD
How it was run: (§1)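 Membranes from stably transfected HEK293 or CHO-K1 cells, homogenized, centrifuged twice at 35,000g, with 15 min at 37 °C in between. Receptor-specific Tris-HCl buffers with MgCl2, plus EDTA, pargyline or ascorbate as applicable. Incubated 1 h at 37 °C (5-HT1A at room temperature), filtered, and bound radioactivity counted.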

[2] = species: Homo sapiens; test: Selectivity ratio of Ki for human 5-HT1A receptor to Ki for human 5-HT7b receptor
[3] = molecular target: T2, 5-hydroxytryptamine receptor 1A (Homo sapiens, UniProt P08908); test: Displacement of [3H]-8-OH-DPAT from human 5-HT1A receptor expressed in HEK293 or CHO-K1 cells after 1 hr by microbeta counting analysis; type: cell-based; how it was run: as §1
T2 sequence (P08908 whole entry): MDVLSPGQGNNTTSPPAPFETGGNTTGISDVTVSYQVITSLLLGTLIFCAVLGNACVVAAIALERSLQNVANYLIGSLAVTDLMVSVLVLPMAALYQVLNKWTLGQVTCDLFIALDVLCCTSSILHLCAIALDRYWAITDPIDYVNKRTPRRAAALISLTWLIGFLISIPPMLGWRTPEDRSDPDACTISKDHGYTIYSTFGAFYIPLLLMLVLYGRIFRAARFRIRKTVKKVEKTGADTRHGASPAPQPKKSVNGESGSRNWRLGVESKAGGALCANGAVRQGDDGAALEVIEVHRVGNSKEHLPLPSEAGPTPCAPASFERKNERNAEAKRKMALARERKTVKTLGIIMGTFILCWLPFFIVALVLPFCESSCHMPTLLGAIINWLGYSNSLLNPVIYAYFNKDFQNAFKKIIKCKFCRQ

[4] = molecular target: Sodium-dependent noradrenaline transporter (Homo sapiens) (UniProt P23975); test: Displacement of [3H]nisoxetine from recombinant human NET at 1 uM after 120 mins by scintillation counting analysis relative to control
Chain of Sodium-dependent noradrenaline transporter (Homo sapiens) (P23975 whole entry): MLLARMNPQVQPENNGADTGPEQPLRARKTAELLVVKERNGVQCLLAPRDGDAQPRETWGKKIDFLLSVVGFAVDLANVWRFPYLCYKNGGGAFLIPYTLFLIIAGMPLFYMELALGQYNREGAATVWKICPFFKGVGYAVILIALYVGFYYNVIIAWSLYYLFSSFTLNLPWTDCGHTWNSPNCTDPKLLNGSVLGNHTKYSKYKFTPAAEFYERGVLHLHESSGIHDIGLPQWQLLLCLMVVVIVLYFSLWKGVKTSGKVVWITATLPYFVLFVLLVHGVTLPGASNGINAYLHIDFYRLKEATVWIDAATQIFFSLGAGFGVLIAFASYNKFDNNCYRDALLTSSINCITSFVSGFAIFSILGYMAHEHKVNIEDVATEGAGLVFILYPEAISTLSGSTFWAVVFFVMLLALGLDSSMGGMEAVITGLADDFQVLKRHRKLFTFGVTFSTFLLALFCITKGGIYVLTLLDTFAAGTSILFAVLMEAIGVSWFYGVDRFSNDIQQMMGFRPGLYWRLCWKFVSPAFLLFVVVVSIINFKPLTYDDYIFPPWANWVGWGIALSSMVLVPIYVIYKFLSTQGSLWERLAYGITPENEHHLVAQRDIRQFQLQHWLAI
How it was run: (§2)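 Transporter and α1-adrenergic binding run externally by Eurofins Cerep using their standard protocols. Reported as % inhibition of control specific binding.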

[5] = molecular target: T1, 5-hydroxytryptamine receptor 7; test: Antagonist activity at human 5-HT7b receptor expressed in HEK293 cells assessed as inhibition of 5-CT induced cAMP accumulation after 30 mins by LANCE based TR-FRET assay; type: functional, cell-based
How it was run: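 Stable 5-HT7 HEK293 cells in DMEM with 10% dialysed FBS and G418, harvested at 90% confluence, washed in warm PBS, and resuspended in HBSS/5 mM HEPES/0.5 mM IBMX/0.1% BSA. Compound incubated with cells for 30 min at room temperature against 5-CT (10 nM). Cells lysed with Eu-cAMP/ULight-anti-cAMP for 1 h at room temperature, then LANCE cAMP read-out. Triplicate at 8 concentrations.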

[6] = test system: Mus musculus; test: Antidepressant-like activity in C57BL/6J mouse assessed as increase in number of fight episodes at 0.625 to 1.25 mg/kg measured during 6 mins session by tail suspension test; type: functional, organism-based
How it was run: (§3)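 Male C57BL/6J mice (22–26 g), 7–9 per group. Compound in distilled water, i.p. at 10 ml/kg, 60 min before test. Mice suspended by tail from a strain-gauge hook for 6 min. Struggling episodes, average event force and immobility (force below 0.20 N threshold) recorded automatically. One-way ANOVA with Bonferroni; mean ± SEM.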

[7] = molecular target: 5-hydroxytryptamine receptor 6 (Homo sapiens, UniProt P50406); test: Displacement of [3H]-LSD from human 5-HT6 receptor expressed in HEK293 or CHO-K1 cells after 1 hr by microbeta counting analysis; type: cell-based; how it was run: as §1
Chain of 5-hydroxytryptamine receptor 6 (P50406 whole entry): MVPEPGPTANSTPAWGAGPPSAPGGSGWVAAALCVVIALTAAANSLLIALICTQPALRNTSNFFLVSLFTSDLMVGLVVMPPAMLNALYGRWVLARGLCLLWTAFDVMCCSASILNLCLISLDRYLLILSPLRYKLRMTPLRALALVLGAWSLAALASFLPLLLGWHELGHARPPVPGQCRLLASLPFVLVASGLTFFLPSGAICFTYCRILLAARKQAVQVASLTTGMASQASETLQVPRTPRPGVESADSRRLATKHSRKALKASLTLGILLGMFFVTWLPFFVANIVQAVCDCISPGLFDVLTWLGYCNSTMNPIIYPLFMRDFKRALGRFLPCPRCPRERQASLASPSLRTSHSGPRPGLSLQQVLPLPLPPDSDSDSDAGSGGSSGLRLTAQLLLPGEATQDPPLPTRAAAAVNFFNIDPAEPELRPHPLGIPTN

[8] = molecular target: Sodium-dependent dopamine transporter (Homo sapiens) (UniProt Q01959); test: Displacement of [3H]BTCP from recombinant human DAT at 1 uM after 120 mins by scintillation counting analysis relative to control; how it was run: as §2
Chain of Sodium-dependent dopamine transporter (Homo sapiens) (Q01959 whole entry): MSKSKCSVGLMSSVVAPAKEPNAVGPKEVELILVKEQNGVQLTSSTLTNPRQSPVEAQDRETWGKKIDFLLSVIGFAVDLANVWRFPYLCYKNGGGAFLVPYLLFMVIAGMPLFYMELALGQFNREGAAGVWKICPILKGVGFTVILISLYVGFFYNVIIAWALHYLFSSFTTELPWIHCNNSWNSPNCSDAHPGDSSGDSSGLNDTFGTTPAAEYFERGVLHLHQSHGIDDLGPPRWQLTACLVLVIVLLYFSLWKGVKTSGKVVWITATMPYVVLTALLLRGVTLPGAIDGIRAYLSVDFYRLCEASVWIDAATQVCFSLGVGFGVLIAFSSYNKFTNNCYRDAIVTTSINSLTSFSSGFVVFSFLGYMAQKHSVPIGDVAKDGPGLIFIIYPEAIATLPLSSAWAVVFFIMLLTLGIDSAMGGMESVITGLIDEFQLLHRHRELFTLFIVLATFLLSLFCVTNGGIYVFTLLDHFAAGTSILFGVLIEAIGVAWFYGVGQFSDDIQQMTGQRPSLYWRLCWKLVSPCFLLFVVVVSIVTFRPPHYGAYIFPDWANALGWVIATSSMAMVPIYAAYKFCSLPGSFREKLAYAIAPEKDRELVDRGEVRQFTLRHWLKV

[9] = test system: Mus musculus; test: Antidepressant-like activity in C57BL/6J mouse assessed as decrease in immobility time at 2.5 mg/kg measured during 6 mins session by tail suspension test; type: functional, organism-based; how it was run: as §3
[10] = test system: Rattus norvegicus; test: Cognitive enhancement effect in Sprague-Dawley rat memory impairment model assessed as reversal of natural forgetting impairment administered ip 30 mins prior to test measured after 24 hrs by novel object recognition test; type: functional, organism-based
How it was run: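 Male Sprague–Dawley rats (about 250 g), handled and acclimatized. Habituated to an open field arena (25 lx) for 5 min, 24 h before testing. Two 3-min trials (T1, T2) separated by a 24 h inter-trial interval. Drug given i.p. 30 min before T1. Object exploration video-tracked; discrimination index = (EB−EA)/(EA+EB).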

[11] = test system: Mus musculus; test: Antidepressant-like activity in C57BL/6J mouse assessed as decrease in immobility time at 1.25 mg/kg measured during 6 mins session by tail suspension test; type: functional, organism-based; how it was run: as §3
[12] = test system: Mus musculus; test: Antidepressant-like activity in Swiss albino mouse assessed as decrease in immobility time at 0.625 to 2.5 mg/kg measured during last 4 mins of 6 mins test by forced swim test relative to control; type: functional; design: scale not given: the % may be the effect or the level left
How it was run: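 Porsolt swim test in male Swiss albino mice (22–26 g), 7–10 per dose, each used once, run 09:00–14:00 by a blinded observer. Drugs in distilled water, i.p. at 10 ml/kg: escitalopram 30 min before test, others 60 min. Immobility scored during the last 4 min of a 6 min swim at 23–25 °C. One-way ANOVA with Bonferroni vs vehicle.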

[13] = molecular target: D(2) dopamine receptor (Homo sapiens, UniProt P14416); test: Displacement of [3H]-Raclopride from human dopamine D2L receptor expressed in HEK293 or CHO-K1 cells after 1 hr by microbeta counting analysis; type: cell-based; how it was run: as §1
Chain of D(2) dopamine receptor (P14416 whole entry): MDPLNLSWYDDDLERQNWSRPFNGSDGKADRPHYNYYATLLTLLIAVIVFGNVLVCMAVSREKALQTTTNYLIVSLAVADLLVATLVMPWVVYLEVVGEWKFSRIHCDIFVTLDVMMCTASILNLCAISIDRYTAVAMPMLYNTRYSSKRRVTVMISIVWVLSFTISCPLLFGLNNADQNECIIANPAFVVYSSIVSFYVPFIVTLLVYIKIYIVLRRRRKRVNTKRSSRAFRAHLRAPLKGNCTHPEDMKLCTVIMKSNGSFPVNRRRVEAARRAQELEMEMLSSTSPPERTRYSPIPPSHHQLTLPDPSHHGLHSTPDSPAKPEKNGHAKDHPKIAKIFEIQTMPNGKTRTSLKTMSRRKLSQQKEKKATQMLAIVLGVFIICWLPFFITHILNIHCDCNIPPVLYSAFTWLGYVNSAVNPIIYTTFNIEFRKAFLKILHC

[14] = test system: Mus musculus; test: Antidepressant-like activity in C57BL/6J mouse assessed as increase in force of fights at 2.5 mg/kg measured during 6 mins session by tail suspension test; type: functional, organism-based; how it was run: as §3
[15] = test system: Mus musculus; test: Toxicity in mouse assessed as effect on spontaneous locomotory activity at 0.312 to 2.5 mg/kg, ip administered 60 mins prior to testing measured for 6 mins; type: organism-based; conditions: in vivo, 0.1 h
How it was run: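 Swiss albino or C57BL/6J mice habituated 30 min in activity cages. Ambulation counted from 2–6 min (matching the swim test) or over 6 min (matching the tail suspension test) with an infrared multi-channel activity monitor. Dosing i.p. as for the behavioral tests.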

[16] = molecular target: 5-hydroxytryptamine receptor 2A (Homo sapiens, UniProt P28223); test: Displacement of [3H]-Ketanserin from human 5-HT2A receptor expressed in HEK293 or CHO-K1 cells after 1 hr by microbeta counting analysis; type: cell-based; how it was run: as §1
Chain of 5-hydroxytryptamine receptor 2A (P28223 whole entry): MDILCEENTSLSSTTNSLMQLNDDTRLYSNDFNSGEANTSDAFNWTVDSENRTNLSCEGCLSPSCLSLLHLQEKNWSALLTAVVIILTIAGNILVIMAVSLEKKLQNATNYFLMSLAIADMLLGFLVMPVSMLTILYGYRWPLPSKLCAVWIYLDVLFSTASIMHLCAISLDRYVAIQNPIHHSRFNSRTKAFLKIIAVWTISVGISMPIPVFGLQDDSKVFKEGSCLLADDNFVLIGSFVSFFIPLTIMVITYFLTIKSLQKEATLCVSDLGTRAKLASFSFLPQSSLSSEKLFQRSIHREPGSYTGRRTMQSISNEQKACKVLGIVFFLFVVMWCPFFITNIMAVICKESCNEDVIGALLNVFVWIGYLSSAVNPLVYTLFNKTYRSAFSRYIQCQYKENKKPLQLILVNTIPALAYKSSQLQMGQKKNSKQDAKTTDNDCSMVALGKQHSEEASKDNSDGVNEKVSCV

[17] = molecular target: Adrenergic receptor alpha-1 (Homo sapiens) (UniProt P35348+P25100+P35368); test: Binding affinity to alpha1-adrenergic receptor (unknown origin) at 1 uM relative to control; type: protein assay; how it was run: as §2
[18] = molecular target: Sodium-dependent serotonin transporter (Homo sapiens) (UniProt P31645); test: Displacement of [3H]imipramine from recombinant human SERT at 1 uM after 60 mins by scintillation counting analysis relative to control; how it was run: as §2
Chain of Sodium-dependent serotonin transporter (Homo sapiens) (P31645 whole entry, looked up): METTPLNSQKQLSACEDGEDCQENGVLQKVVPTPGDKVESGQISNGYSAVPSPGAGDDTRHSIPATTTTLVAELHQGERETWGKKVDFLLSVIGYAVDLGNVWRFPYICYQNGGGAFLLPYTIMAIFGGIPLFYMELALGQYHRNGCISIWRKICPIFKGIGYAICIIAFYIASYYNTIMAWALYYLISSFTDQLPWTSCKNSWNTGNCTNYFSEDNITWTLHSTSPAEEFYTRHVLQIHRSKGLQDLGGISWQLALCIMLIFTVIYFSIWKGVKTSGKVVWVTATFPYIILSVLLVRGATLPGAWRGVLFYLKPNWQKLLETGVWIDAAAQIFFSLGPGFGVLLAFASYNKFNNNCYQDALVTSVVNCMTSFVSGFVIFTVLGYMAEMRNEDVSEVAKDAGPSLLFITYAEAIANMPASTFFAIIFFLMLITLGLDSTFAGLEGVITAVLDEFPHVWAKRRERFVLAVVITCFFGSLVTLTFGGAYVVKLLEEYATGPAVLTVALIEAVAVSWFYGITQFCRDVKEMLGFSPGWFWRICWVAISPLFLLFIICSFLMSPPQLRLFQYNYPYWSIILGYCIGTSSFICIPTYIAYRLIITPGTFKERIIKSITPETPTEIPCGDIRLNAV

[19] = test system: Mus musculus; test: Antidepressant-like activity in Swiss albino mouse assessed as decrease in immobility time at 0.312 mg/kg cotreated with 1.25 mg/kg of bupropion measured during last 4 mins of 6 mins test by forced swim test; type: functional, organism-based
How it was run: (§4)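 Male Swiss albino mice, 7–10 per group. Test compound (i.p., 60 min pre-test) co-given with reboxetine or bupropion (60 min) or escitalopram (30 min), all in distilled water at 10 ml/kg. Placed in a water cylinder (10 cm water, 23–25 °C) for 6 min; immobility scored over the last 4 min by a blinded observer. Two-way ANOVA with Bonferroni.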

[20] = test system: Mus musculus; test: Antidepressant-like activity in Swiss albino mouse assessed as decrease in immobility time at 0.312 mg/kg cotreated with 0.625 mg/kg of escitalopram measured during last 4 mins of 6 mins test by forced swim test relative to control; type: functional; design: scale not given: the % may be the effect or the level left; how it was run: as §4
[21] = test system: Mus musculus; test: Antidepressant-like activity in C57BL/6J mouse assessed as increase in number of fight episodes at 1.25 mg/kg measured during 6 mins session by tail suspension test; type: functional, organism-based; how it was run: as §3

SMILES: CC(COc1ccccc1-c1ccccc1)N1CCC(NS(=O)(=O)c2ccc(F)cc2)CC1 (stereo not drawn)
Ki [1]: 34 nM
Ratio Ki [2]: 9
Ki [3]: 297 nM

SMILES: CC(C)c1ccccc1OCC(C)N1CCC(NS(=O)(=O)c2ccc(F)cc2)CC1 (stereo not drawn)
Ki [1]: 74 nM
Ratio Ki [2]: 16
Ki [3]: 1170 nM

SMILES: CC(C)c1ccccc1OCCCN1CCC(NS(=O)(=O)c2ccc(F)cc2)CC1
Ki [1]: 32 nM
Activity [4]: < 10%
Kb [5]: 1 nM
Activity [21]: Active
Ratio Ki [2]: 65
Ki [7]: 268 nM
Activity [8]: < 10%
Activity [9]: Active
Activity [10]: Dose-dependent effect
Activity [12]: 19 - 53%
Ki [13]: 328 nM
Activity [14]: Active
Ki [3]: 2080 nM
Activity [15]: Non-Toxic
Ki [16]: 1350 nM
Activity [18]: 79%
Activity [19]: Active
Activity [20]: 32.6%

SMILES: CC(COc1ccccc1-c1ccccc1)N1CCC(NS(=O)(=O)c2cccc(Cl)c2)CC1 (stereo not drawn)
Ki [1]: 32 nM
Ratio Ki [2]: 22
Ki [3]: 696 nM

The next lines start with results.

Ki [1]: 33 nM
Activity [4]: < 40%
Kb [5]: 25 nM
Ratio Ki [2]: 40
Ki [7]: 295 nM
Activity [8]: < 40%
Ki [13]: 343 nM
Ki [3]: 1330 nM
Ki [16]: 2110 nM
Activity [17]: < 10%
Activity [18]: < 40%
SMILES: O=S(=O)(NC1CCN(CC(O)COc2ccccc2-c2ccccc2)CC1)c1cccc(Cl)c1 (stereo not drawn)
Activity [6]: Active
Activity [9]: Active
Activity [10]: Dose-dependent effect
Activity [11]: Active
Activity [12]: 28 - 46%
Activity [14]: Active
Activity [15]: Non-Toxic
Activity [19]: Active
Activity [20]: 25.4%

Ki [1]: 104 nM
Ratio Ki [2]: 5
Ki [3]: 506 nM
SMILES: CC(C)c1ccccc1OCC(O)CN1CCC(NS(=O)(=O)c2ccc(F)cc2)CC1 (stereo not drawn)

Ki [1]: 52 nM
Ratio Ki [2]: 34
Ki [3]: 1790 nM
SMILES: CC(C)c1ccccc1OCCCN1CCC(NS(=O)(=O)c2cccc(F)c2)CC1
